Assay [1] concerns the target Dual specificity tyrosine-phosphorylation-regulated kinase 1A (Homo sapiens) (UniProt Q13627). In words: Inhibition of N-terminal His-tagged human Dyrk1A (126 to 490 residues) expressed in Escherichia coli BL21 (DE3) cells at 10 uM using Woodtide as substrate assessed as remaining enzyme activity after 10 mins in presence of [gamma-32P]-ATP by microbeta scintillation counting method. An outline of the steps: (§1)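 Recombinant DYRK1A kinase assay with Woodtide as the peptide substrate and ATP at 100 μM. Each compound was tested at two concentrations, 1 μM and 10 μM. Results are given as the percentage of DYRK1A activity remaining relative to the uninhibited enzyme.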

Assay [2] shares this target. Description: Inhibition of N-terminal His-tagged human Dyrk1A (126 to 490 residues) expressed in Escherichia coli BL21 (DE3) cells at 1 uM using Woodtide as substrate assessed as remaining enzyme activity after 10 mins in presence of [gamma-32P]-ATP by microbeta scintillation counting method. In outline:
as §1

As to `Oc1ccc2c(c1)CNc1cc(O)ccc1N2`, the Activity in assay [1] worked out at 113%; in assay [2], 104%.

Take `Oc1ccc(-c2cnc3nccc(-c4ccc(O)cc4)c3c2)cc1`: the values for the Activity in assay [1] and in assay [2] were 30% and 67%, respectively.

With `Oc1ccc(-c2ccnc(-c3cc(-c4ccc(O)cc4)n[nH]3)c2)cc1`, the Activity stood at 9% in assay [1] and 64% in assay [2].

Consider `O=C(Nc1cccc(O)c1)c1cncc2nnc(-c3ccc(O)cc3)n12`, for which the Activity was found to be 102% in assay [1] and 104% in assay [2].

On to `Oc1ccc(-c2nnc3cncc(OCCc4cccc(O)c4)n23)cc1`, for which the Activity in assay [1] amounted to 91%; in assay [2], 94%.

In the case of `Oc1ccc(-c2ccc(-c3cc(-c4ccc(O)cc4)n[nH]3)nc2)cc1`, the values for the Activity in assay [1] and in assay [2] were 98% and 110%, respectively.

As to `O=C(Nc1ccc(O)cc1)c1cncc2nnc(-c3ccc(O)cc3)n12`, the Activity in assay [1] and in assay [2] was 99% each time.

With `CC(=O)Nc1nc2ccc(-c3ccc(O)cc3)cc2n1-c1ccc(O)cc1`, the values for the Activity in assay [1] and in assay [2] were 107% and 106%, respectively.

On to `Oc1ccc(CCOc2cncc3nnc(-c4ccc(O)cc4)n23)cc1`, for which the Activity in assay [1] is 99%; in assay [2] it was 94%.

For `Nc1nc2ccc(-c3ccc(O)cc3)cc2n1-c1ccc(O)cc1`, the Activity in assay [1] was found to be 43%; in assay [2], 74%.

For `Oc1ccc(-c2ccnc(-c3cc(-c4ccc(O)cc4)ccn3)c2)cc1`, the Activity in assay [1] was 83%; in assay [2] it was 90%.

As for `Oc1ccc(-c2cnc3[nH]cc(-c4ccc(O)cc4)c3c2)cc1`, the Activity in assay [1] and in assay [2] was 3.3% throughout.

Consider `Oc1ccc(-c2nc[nH]c2-c2ccc(O)cc2)cc1`, for which the Activity in assay [1] was found to be 79%; in assay [2] it was 100%.

For the origin of these results see ChEMBL document CHEMBL4261638, “Synthesis and in vitro evaluation of diverse heterocyclic diphenolic compounds as inhibitors of DYRK1A” (Bioorg Med Chem, 2018).
